Positions of bridges follow the written chain, without caps; N, C: chain ends. Non-standard residues stand in square brackets, D forms with d. Residues, ends and D or L forms follow the SMILES beside them. Chains are numbered I, II in the order given. Nva = CCC[C@H](N)C(=O)O
How the values were obtained:
[1] = biological target: T1, Neuropeptide Y receptor type 1 (Homo sapiens, UniProt P25929); experiment: Agonist activity at human NPY1 receptor in CHO cells by inhibition of forskolin-stimulated cAMP synthesis; format: functional, cell-based
T1 sequence (P25929 whole entry): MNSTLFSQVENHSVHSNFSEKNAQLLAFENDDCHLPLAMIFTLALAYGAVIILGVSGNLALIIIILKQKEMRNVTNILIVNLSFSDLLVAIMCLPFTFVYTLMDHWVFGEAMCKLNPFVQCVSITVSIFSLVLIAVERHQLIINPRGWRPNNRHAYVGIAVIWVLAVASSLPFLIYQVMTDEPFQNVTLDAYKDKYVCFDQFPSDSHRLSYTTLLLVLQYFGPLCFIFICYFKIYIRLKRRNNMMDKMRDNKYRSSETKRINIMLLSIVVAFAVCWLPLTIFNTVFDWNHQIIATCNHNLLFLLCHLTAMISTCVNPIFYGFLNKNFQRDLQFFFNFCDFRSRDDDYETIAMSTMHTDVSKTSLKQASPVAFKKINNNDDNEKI

[2] = biological target: T2, Neuropeptide Y receptor type 4 (Homo sapiens, UniProt P50391); experiment: Displacement of [125I]hPP from human NPY4 receptor expressed in CHO cells; format: cell-based
Method in brief: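 Y4 binding used membranes from CHO cells stably expressing cloned human Y4, with 125I-PP as radioligand. Competing peptides were tested over a range of concentrations in 50 mM HEPES pH 7.3, 0.1% BSA, 2.5 mM CaCl2 and 1 mM MgCl2 for 90 min at room temperature. Separation was by filtration and γ-counting. Nonspecific binding was taken with 1 µM PP. Duplicate points, three experiments, nonlinear regression.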

[3] = biological target: T1, Neuropeptide Y receptor type 1; experiment: Displacement of […] from human NPY1 receptor expressed in CHO cells; format: cell-based
Method in brief: (§1)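 Competition binding on membranes (5-10 µg protein) from CHO cells stably expressing human Y1, Y2 or rat-human hybrid Y5 receptors. Radioligand 0.2 nM 125I-PYY, incubated with a range of peptide concentrations in 50 mM HEPES pH 7.3, 0.1% BSA, 2.5 mM CaCl2 and 1 mM MgCl2 for 90 min at room temperature. Bound ligand separated on PEI-treated glass fibre filters, washed with PBS and γ-counted. 1 µM NPY defined nonspecific binding. Duplicate points, three experiments, nonlinear regression.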

[4] = biological target: T3, Neuropeptide Y receptor type 2 (Homo sapiens, UniProt P49146); experiment: Displacement of […] from human NPY2 receptor expressed in CHO cells; format: cell-based; method in brief: as §1
T3 sequence (P49146 whole entry): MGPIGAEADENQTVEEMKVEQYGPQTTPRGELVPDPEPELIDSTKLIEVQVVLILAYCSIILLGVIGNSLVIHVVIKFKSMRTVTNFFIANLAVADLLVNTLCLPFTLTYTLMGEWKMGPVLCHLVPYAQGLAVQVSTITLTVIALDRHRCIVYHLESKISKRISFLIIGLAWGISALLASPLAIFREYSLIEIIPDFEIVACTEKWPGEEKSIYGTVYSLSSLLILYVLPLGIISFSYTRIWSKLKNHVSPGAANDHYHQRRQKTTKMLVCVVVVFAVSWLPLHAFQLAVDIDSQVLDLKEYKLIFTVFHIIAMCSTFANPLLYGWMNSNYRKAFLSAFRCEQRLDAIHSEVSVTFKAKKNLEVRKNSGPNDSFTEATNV

[5] = Displacement of […] from rat-human hybrid NPY5 receptor expressed in CHO cells; format: cell-based; method in brief: as §1
[6] = biological target: T2, Neuropeptide Y receptor type 4; experiment: Agonist activity at human NPY4 receptor in CHO cells by inhibition of forskolin-stimulated cAMP synthesis
Homo sapiens [7] = species on record: Homo sapiens; experiment: Selectivity for human NPY4 over NPY1 receptor
Homo sapiens [8] = species on record: Homo sapiens; experiment: Selectivity for human NPY4 over NPY2 receptor
[9] = Selectivity for human NPY4 over rat-human hybrid NPY5 receptor
[10] = biological target: T4, Neuropeptide Y receptor type 1 (Homo sapiens) (UniProt P25929); experiment: Antagonist activity against human NPY1 receptor in CHO cells by inhibition of forskolin-stimulated cAMP synthesis; format: functional, cell-based
T4 sequence (whole entry): T1 sequence (P25929 whole entry)

T2 sequence (P50391 whole entry): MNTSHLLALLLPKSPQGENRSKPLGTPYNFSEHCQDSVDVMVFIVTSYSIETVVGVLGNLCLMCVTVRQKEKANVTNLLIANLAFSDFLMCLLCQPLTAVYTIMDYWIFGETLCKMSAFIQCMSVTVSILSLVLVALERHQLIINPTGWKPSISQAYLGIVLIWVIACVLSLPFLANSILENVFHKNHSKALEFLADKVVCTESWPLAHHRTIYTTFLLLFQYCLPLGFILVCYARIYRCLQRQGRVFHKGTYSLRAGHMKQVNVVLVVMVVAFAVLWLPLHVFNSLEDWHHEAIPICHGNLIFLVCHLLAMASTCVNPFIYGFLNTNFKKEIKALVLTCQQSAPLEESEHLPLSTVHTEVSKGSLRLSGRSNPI

| SMILES | EC50 [1] [nM] | Ki [2] [nM] | Ki [3] [nM] | Ki [4] [nM] | Ki [5] [nM] | EC50 [6] [nM] | Selectivity ratio (Homo sapiens [7]) | Selectivity ratio (Homo sapiens [8]) | Selectivity ratio [9] | Kb [10] [nM] |
| --- | --- | --- | --- | --- | --- | --- | --- | --- | --- | --- |
| CC(C)C[C@H](NC(=O)[C@H](CCCN=C(N)N)NC(=O)[C@H](Cc1ccc(O)cc1)NC(=O)[C@@H](N)CCCC[C@H](N)C(=O)N[C@@H](Cc1ccc(O)cc1)C(=O)N[C@@H](CCCN=C(N)N)C(=O)N[C@@H](CC(C)C)C(=O)N[C@@H](CCCN=C(N)N)C(=O)N[C@@H](Cc1ccc(O)cc1)C(N)=O)C(=O)N[C@@H](CCCN=C(N)N)C(=O)N[C@@H](Cc1ccc(O)cc1)C(N)=O | 240 | 0.05 | 7.5 | 890 | > 1000 | 14.8 |  |  |  |  |
| CCC[C@H](NC(=O)[C@H](CCCN=C(N)N)NC(=O)[C@H](Cc1c[nH]c2ccccc12)NC(=O)[C@@H](N)CC[C@H](N)C(=O)N[C@@H](Cc1c[nH]c2ccccc12)C(=O)N[C@@H](CCCN=C(N)N)C(=O)N[C@@H](CCC)C(=O)N[C@@H](CCCN=C(N)N)C(=O)N[C@@H](Cc1ccc(O)cc1)C(N)=O)C(=O)N[C@@H](CCCN=C(N)N)C(=O)N[C@@H](Cc1ccc(O)cc1)C(N)=O |  | 4.2 | 140 | 360 | 330 | 460 | 34 | 85 | 78 |  |
| CCC[C@H](NC(=O)[C@H](CCCN=C(N)N)NC(=O)[C@H](Cc1c[nH]c2ccccc12)NC(=O)[C@H](Cc1ccc(O)cc1)NC(=O)[C@H](CCCN=C(N)N)NC(=O)[C@H](CCC)NC(=O)[C@H](CCCN=C(N)N)NC(=O)[C@@H](N)Cc1c[nH]c2ccccc12)C(=O)N[C@@H](CCCN=C(N)N)C(=O)N[C@@H](Cc1ccc(O)cc1)C(N)=O (H-WR[Nva]RYWR[Nva]RY-NH2) |  | 5.3 | 220 | 1050 | 250 | 290 | 50 | 200 | 50 | 320 |
| CCC[C@H](NC(=O)[C@H](CCCN=C(N)N)NC(=O)[C@H](Cc1c[nH]c2ccccc12)NC(=O)[C@@H](N)CSSC[C@H](N)C(=O)N[C@@H](Cc1c[nH]c2ccccc12)C(=O)N[C@@H](CCCN=C(N)N)C(=O)N[C@@H](CCC)C(=O)N[C@@H](CCCN=C(N)N)C(=O)N[C@@H](Cc1ccc(O)cc1)C(N)=O)C(=O)N[C@@H](CCCN=C(N)N)C(=O)N[C@@H](Cc1ccc(O)cc1)C(N)=O (I: H-CWR[Nva]RY-NH2 / II: H-CWR[Nva]RY-NH2; disulfide I:1-II:1) |  |  |  |  | 770 |  | 10 | 110 | 30 | 1730 |
| CCC[C@H](NC(=O)[C@H](CCCNC(=N)N)NC(=O)[C@H](Cc1c[nH]c2ccccc12)NC(=O)[C@@H](N)CSSC[C@H](N)C(=O)N[C@@H](Cc1c[nH]c2ccccc12)C(=O)N[C@@H](CCCNC(=N)N)C(=O)N[C@@H](CCC)C(=O)N[C@@H](CCCNC(=N)N)C(=O)N[C@@H](Cc1ccc(O)cc1)C(N)=O)C(=O)N[C@@H](CCCNC(=N)N)C(=O)N[C@@H](Cc1ccc(O)cc1)C(N)=O (I: H-CWR[Nva]RY-NH2 / II: H-CWR[Nva]RY-NH2; disulfide I:1-II:1) |  | 30 | 340 | > 3000 |  | 570 |  |  |  |  |
| CCC[C@H](NC(=O)[C@H](CCCN=C(N)N)NC(=O)[C@H](Cc1c[nH]c2ccccc12)NC(=O)[C@@H](N)CCC[C@H](N)C(=O)N[C@@H](Cc1c[nH]c2ccccc12)C(=O)N[C@@H](CCCN=C(N)N)C(=O)N[C@@H](CCC)C(=O)N[C@@H](CCCN=C(N)N)C(=O)N[C@@H](Cc1ccc(O)cc1)C(N)=O)C(=O)N[C@@H](CCCN=C(N)N)C(=O)N[C@@H](Cc1ccc(O)cc1)C(N)=O (stereo in doubt; 2A) [listing 1 of 2 here] |  | 4.3 | 120 | 310 | 2160 | 200 |  |  |  |  |
| CCC[C@H](NC(=O)[C@H](CCCN=C(N)N)NC(=O)[C@H](Cc1c[nH]c2ccccc12)NC(=O)[C@@H](N)CCC[C@H](N)C(=O)N[C@@H](Cc1c[nH]c2ccccc12)C(=O)N[C@@H](CCCN=C(N)N)C(=O)N[C@@H](CCC)C(=O)N[C@@H](CCCN=C(N)N)C(=O)N[C@@H](Cc1ccc(O)cc1)C(N)=O)C(=O)N[C@@H](CCCN=C(N)N)C(=O)N[C@@H](Cc1ccc(O)cc1)C(N)=O (stereo in doubt; 2A) [listing 2 of 2 here] |  |  |  |  |  |  | 30 | 70 | 500 |  |
| CCC[C@H](NC(=O)[C@H](CCCN=C(N)N)NC(=O)[C@H](Cc1c[nH]c2ccccc12)NC(=O)[C@@H](N)CCC[C@H](N)C(=O)N[C@@H](Cc1c[nH]c2ccccc12)C(=O)N[C@@H](CCCN=C(N)N)C(=O)N[C@@H](CCC)C(=O)N[C@@H](CCCN=C(N)N)C(=O)N[C@@H](Cc1ccc(O)cc1)C(N)=O)C(=O)N[C@@H](CCCN=C(N)N)C(=O)N[C@@H](Cc1ccc(O)cc1)C(N)=O (stereo in doubt; 2B) [listing 1 of 2 here] |  | 4.1 | 140 | 260 | 2280 | 220 |  |  |  |  |
| CCC[C@H](NC(=O)[C@H](CCCN=C(N)N)NC(=O)[C@H](Cc1c[nH]c2ccccc12)NC(=O)[C@@H](N)CCC[C@H](N)C(=O)N[C@@H](Cc1c[nH]c2ccccc12)C(=O)N[C@@H](CCCN=C(N)N)C(=O)N[C@@H](CCC)C(=O)N[C@@H](CCCN=C(N)N)C(=O)N[C@@H](Cc1ccc(O)cc1)C(N)=O)C(=O)N[C@@H](CCCN=C(N)N)C(=O)N[C@@H](Cc1ccc(O)cc1)C(N)=O (stereo in doubt; 2B) [listing 2 of 2 here] |  |  |  |  |  |  | 40 | 60 | 550 |  |
| CCC[C@H](NC(=O)[C@H](CCCN=C(N)N)NC(=O)[C@H](Cc1c[nH]c2ccccc12)NC(=O)[C@@H](N)CCCC[C@H](N)C(=O)N[C@@H](Cc1c[nH]c2ccccc12)C(=O)N[C@@H](CCCN=C(N)N)C(=O)N[C@@H](CCC)C(=O)N[C@@H](CCCN=C(N)N)C(=O)N[C@@H](Cc1ccc(O)cc1)C(N)=O)C(=O)N[C@@H](CCCN=C(N)N)C(=O)N[C@@H](Cc1ccc(O)cc1)C(N)=O (stereo in doubt; 4A) [listing 1 of 2 here] |  | 4.1 | 90 | 390 | 120 | 430 |  |  |  |  |
| CCC[C@H](NC(=O)[C@H](CCCN=C(N)N)NC(=O)[C@H](Cc1c[nH]c2ccccc12)NC(=O)[C@@H](N)CCCC[C@H](N)C(=O)N[C@@H](Cc1c[nH]c2ccccc12)C(=O)N[C@@H](CCCN=C(N)N)C(=O)N[C@@H](CCC)C(=O)N[C@@H](CCCN=C(N)N)C(=O)N[C@@H](Cc1ccc(O)cc1)C(N)=O)C(=O)N[C@@H](CCCN=C(N)N)C(=O)N[C@@H](Cc1ccc(O)cc1)C(N)=O (stereo in doubt; 4A) [listing 2 of 2 here] |  |  |  |  |  |  | 20 | 100 | 30 |  |
| CCC[C@H](NC(=O)[C@H](CCCN=C(N)N)NC(=O)[C@H](Cc1c[nH]c2ccccc12)NC(=O)[C@@H](N)CCCC[C@H](N)C(=O)N[C@@H](Cc1c[nH]c2ccccc12)C(=O)N[C@@H](CCCN=C(N)N)C(=O)N[C@@H](CCC)C(=O)N[C@@H](CCCN=C(N)N)C(=O)N[C@@H](Cc1ccc(O)cc1)C(N)=O)C(=O)N[C@@H](CCCN=C(N)N)C(=O)N[C@@H](Cc1ccc(O)cc1)C(N)=O (stereo in doubt; 4B) [listing 1 of 2 here] | 1410 | 2 | 80 | 530 | 280 | 370 |  |  |  |  |
| CCC[C@H](NC(=O)[C@H](CCCN=C(N)N)NC(=O)[C@H](Cc1c[nH]c2ccccc12)NC(=O)[C@@H](N)CCCC[C@H](N)C(=O)N[C@@H](Cc1c[nH]c2ccccc12)C(=O)N[C@@H](CCCN=C(N)N)C(=O)N[C@@H](CCC)C(=O)N[C@@H](CCCN=C(N)N)C(=O)N[C@@H](Cc1ccc(O)cc1)C(N)=O)C(=O)N[C@@H](CCCN=C(N)N)C(=O)N[C@@H](Cc1ccc(O)cc1)C(N)=O (stereo in doubt; 4B) [listing 2 of 2 here] |  |  |  |  |  |  | 40 | 270 | 140 |  |

From ChEMBL document CHEMBL1146122, “Neuropeptide Y (NPY) Y4 receptor selective agonists based on NPY(32-36): development of an anorectic Y4 receptor selective agonist with picomolar affinity” (J Med Chem, 2006)
